EP2 mod = EP2 receptor modulators, cAMP readout, primary screen, cell-based, HTRF cAMP, PGE2 stimulation | EP2-expressing cells, cAMP HTRF FRET, PGE2 co-stimulation | induction, % at 25 µM | 260,000 compounds, 0.83% hits | AID 940, 2007;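 active = compounds whose cAMP rise, as percent of the full-agonist control response, exceeds 60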;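 note: rat C6 glioma line stably carrying human EP2 under a CMV promoter; the protocol text gives 20 µM as final concentration; 100% = response of wells given 1 µM PGE2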
Target sequence (P43116 whole entry, looked up): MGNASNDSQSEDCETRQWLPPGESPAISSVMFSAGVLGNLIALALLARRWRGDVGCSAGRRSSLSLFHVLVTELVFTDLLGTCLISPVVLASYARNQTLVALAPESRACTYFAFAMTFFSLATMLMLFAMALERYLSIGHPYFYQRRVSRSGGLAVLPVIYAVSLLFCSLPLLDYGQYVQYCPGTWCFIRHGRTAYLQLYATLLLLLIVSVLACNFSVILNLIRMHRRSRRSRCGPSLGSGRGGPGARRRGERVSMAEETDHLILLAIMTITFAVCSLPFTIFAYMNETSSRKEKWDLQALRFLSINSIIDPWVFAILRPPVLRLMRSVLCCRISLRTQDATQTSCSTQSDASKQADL
NPY Y1 blocker = NPY-Y1 receptor antagonists, primary screen, cell-based; Neuropeptide Y receptor type 1 (Homo sapiens), P25929; HEK293-CNG Y1 cells, membrane potential fluorescence; NPY at EC95, then isoproterenol; inhibition, % at 3.6 µM; 200,000 compounds, 1% hits; AID 1040, 2008;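 active = inhibition above the campaign mean inhibition of all tested compounds plus 3 SD, cut at about 20% in these data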;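 note: 0% = DMSO wells given NPY plus isoproterenol and 100% = isoproterenol alone without NPY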
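Material: Y1- and CNG-channel-expressing HEK293 cells / Probe or stimulus: NPY 25 nM then isoproterenol 1 µM plus Ro 20-1724 25 µM / Doses: 3.6 µM single dose, DMSO 0.4% / Schedule: compound incubation 1 h at room temperature, readout 45 min post-stimulation / Signal: membrane potential fluorescence / Benchmarks: isoproterenol-only wells as full block versus NPY-plus-isoproterenol wells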
NPY-Y2 PAM-ag = NPY-Y2 potentiators or agonists, primary screen, cell-based | Neuropeptide Y receptor type 2 (Homo sapiens), P49146 | cells expressing NPY-Y2, potentiator/agonist read-out | activation, % at 3.6 µM | 220,000 compounds, 0.45% hits | AID 1359, 2008; in the data active = activation above about 27%;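 note: cells stimulated with NPY near EC25 plus isoproterenol at EC100; 0% = vehicle plus submaximal agonist and 100% = vehicle plus saturating agonist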
Target sequence (P49146 whole entry, looked up): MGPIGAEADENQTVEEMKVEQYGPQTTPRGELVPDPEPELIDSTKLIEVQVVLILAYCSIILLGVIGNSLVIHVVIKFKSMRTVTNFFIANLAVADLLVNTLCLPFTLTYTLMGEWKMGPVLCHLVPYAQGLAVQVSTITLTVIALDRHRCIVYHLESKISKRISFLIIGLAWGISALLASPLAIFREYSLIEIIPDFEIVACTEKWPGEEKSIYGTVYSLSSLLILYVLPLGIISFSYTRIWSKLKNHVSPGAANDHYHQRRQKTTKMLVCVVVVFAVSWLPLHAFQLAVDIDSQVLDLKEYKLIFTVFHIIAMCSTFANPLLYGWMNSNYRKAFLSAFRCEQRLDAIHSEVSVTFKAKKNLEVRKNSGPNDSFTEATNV
PGE2 EP2 inh = human EP2 receptor antagonists, primary screen, TR-FRET cAMP, C6 glioma cells; 260,000 compounds, 0.52% hits; Prostaglandin E2 receptor EP2 subtype (Homo sapiens), P43116; inhibition, % at 25 µM; C6 glioma cells expressing human EP2; cells stimulated with saturating PGE2;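 active = percent inhibition above 40 after rounding to a whole number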;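 note: rat C6 glioma host cells with rolipram phosphodiesterase inhibitor present; the protocol text gives 20 µM as final concentration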
NPY Y2 blocker = NPY-Y2 receptor antagonists, primary screen, cell-based; inhibition, % at 2.7 µM; NPY-Y2 expressing cells, antagonist mode; AID 793, 2007; Neuropeptide Y receptor type 2 (Homo sapiens), P49146; 140,000 compounds, 0.99% hits;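 note: 0% = vehicle with agonist challenge and 100% = reference antagonist with challenge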
NPY-Y1 PAM-ag = NPY-Y1 receptor potentiators or agonists, primary screen, cell-based | NPY-Y1 expressing cells, potentiator/agonist activation | activation, % at 3.6 µM | 220,000 compounds, 0.37% hits; in the data active = activation above about 33%, passing the limit was not always enough;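 note: cells stimulated with NPY at EC10 then isoproterenol at EC100; 0% = low agonist plus stimulus and 100% = saturating agonist plus stimulus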
EP2 confirm = cAMP induction in EP2, EP4, beta2-AR and parental cells, confirmation, counter-screen for EP2 modulator project, cell-based, five parallel assays, C6 glioma, HEK293; cAMP HTRF induction; plus low (about EC15) PGE2 agonist; shares compounds with EP2 mod; AID 1080, 2008; calls only at 20 µM (by protocol); 1,300 compounds, 47% hits;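 active = cAMP induction above 50% in the main assay while under 30% in all four parallel counter assays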;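 note: rat C6 glioma cells stably expressing human EP2 receptor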
NPY-Y1 ant conf = NPY-Y1 receptor antagonists, retest of hits, confirmation, HEK293-CNG cells, membrane potential fluorescence, triplicate | shares compounds with NPY Y1 blocker | inhibition, % at 3.6 µM | 1,200 compounds, 21% hits | cAMP; NPY challenge against isoproterenol-raised cAMP; in the data active = inhibition above about 20%;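 note: 0% = vehicle with agonist plus stimulus and 100% = stimulus alone without agonist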
NPY2 antag ctr = NPY-Y2 receptor antagonists, selectivity check, confirmation, counter-screen for NPY-Y1 antagonist project, HEK293-CNG cells, membrane potential fluorescence, triplicate. shares compounds with NPY Y1 blocker. antagonism; cells given NPY, then isoproterenol. inhibition, % at 3.6 µM. 1,200 compounds, 28% hits. AID 1255, 2008;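 note: 0% = DMSO with agonist challenge and 100% = reference antagonist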
NPY-Y2 confirm = NPY-Y2 potentiators or agonists, confirmation, cell-based. shares compounds with NPY-Y2 PAM-ag. cell-based NPY-Y2 potentiator/agonist assay. activation, % at 3.6 µM. 450 compounds, 20% hits; in the data active = activation above about 33%
NPY-Y1 potentiator = NPY-Y1 potentiators or agonists, counter-screen for NPY-Y2 potentiator project, cell-based, fluorescence; activation, % at 3.6 µM; Y1 HEK293-CNG cells, membrane potential fluorescence; 450 compounds, 20% hits; shares compounds with NPY-Y2 PAM-ag; AID 1651, 2009; in the data active = activation above about 45%;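 note: cells stimulated with submaximal NPY then isoproterenol with phosphodiesterase inhibitor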
NPY-Y1 ag 2 = NPY-Y1 direct agonists, selectivity assay for NPY-Y2 potentiator project, cell-based, fluorescence | shares compounds with NPY-Y2 PAM-ag | activation, % at 3.6 µM | HEK293 Y1-CNGC, membrane potential fluorescence, agonism | 450 compounds, 37% hits;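 active = activation above the mean of DMSO-only control wells plus 3 SD, cut at about 18% in these data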;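 note: cells stimulated with 1 µM isoproterenol plus the PDE inhibitor Ro 20-1724; 0% = isoproterenol with DMSO and no NPY and 100% = 40 nM NPY; Y1 agonists lower the membrane potential dye signal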
CNGC inhibitor = CNGC cAMP sensor activity inhibitors, counter-screen for NPY-Y2 potentiator project, cell-based, HEK293-CNG parental, membrane potential fluorescence. inhibition, % at 3.6 µM. AID 1703, 2009. shares compounds with NPY-Y2 PAM-ag. isoproterenol cAMP. 450 compounds, 32% hits;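 active = inhibition above the control-well mean plus 3 SD of those wells, cut at about 22% in these data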;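 note: 0% = DMSO with isoproterenol and 100% = DMSO without isoproterenol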
Y2 agonist ctr = NPY-Y2 direct agonists, counter-screen for NPY-Y2 potentiator project, cell-based, fluorescence | 450 compounds, 56% hits | AID 1710, 2009 | HEK293 Y2/CNGC cells, membrane potential fluorescence, agonist mode | shares compounds with NPY-Y2 PAM-ag | activation, % at 3.6 µM;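 active = activation above the mean of solvent-only control wells plus 3 SD, cut at about 10% in these data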;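 note: cells stimulated by isoproterenol with no NPY added so direct agonism is tested; 0% = DMSO with isoproterenol alone and 100% = NPY at EC100 plus isoproterenol; agonism lowers probe fluorescence through less cAMP and CNG channel opening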
Starred values were filed as active, the others as inactive; i = inactive; . = no result given; + = active, no number. Sampled rows, rich in hits. Any-hit rate of the full collection: about 2.8%. Cut-off read from the data, not from the text of the source, unless noted: active = inhibition above about 17%; inactive = the rest.

SMILES | EP2 mod | NPY Y1 blocker | NPY-Y2 PAM-ag | PGE2 EP2 inh | NPY Y2 blocker | NPY-Y1 PAM-ag | EP2 confirm | NPY-Y1 ant conf | NPY2 antag ctr | others
Cc1ccc(S(=O)(=O)c2ccc(Oc3cccc(C)c3)cc2)cc1 | 78* | 4 | -9 | 8 | 3 | -16 | i | . | .
COC(=O)c1ccc(Cl)c(NC(=O)C2COc3ccccc3O2)c1 (stereo not drawn) | 42 | . | . | 9 | . | . | . | . | .
O=C1CSC(=Nc2ccccc2)N1Cc1ccccc1 | 51 | 0 | -6 | 7 | . | -6 | . | . | .
CCOC(=O)c1ccc(-n2c(C)ccc2C)cc1 | 28 | -2 | -5 | 2 | 1 | -4 | . | . | .
Cc1ccccc1C(=O)Nc1ccccc1N1CCCCC1 | 60 | 2 | -17 | 7 | . | 8 | + | . | .
CCN(CC(O)COc1ccc(OCC(O)CN(CC)C2CCCCC2)cc1)C1CCCCC1 (stereo not drawn) | -25 | 22* | -11 | 12 | 10 | -53 | . | 6 | 32*
COc1ccc(NC(=O)c2sccc2SCc2cccc(C(F)(F)F)c2)cc1 | 29 | 32* | -27 | 7 | 6 | -26 | . | 7 | 8
Cc1cc(C(=O)OCC(=O)Nc2cc(S(=O)(=O)N(C)C)ccc2C)c(C)o1 | -5 | 7 | -8 | 6 | . | -13 | . | . | .
CCOCCCNC(=O)C1CCCN1C(=O)Nc1cccc(Cl)c1 (stereo not drawn) | -14 | . | . | 8 | . | . | . | . | .
Cc1ccc(NC(=S)N/N=C/c2c(Cl)cccc2Cl)c(C)c1 | -6 | 9 | -3 | 5 | 12 | -37 | . | . | .
CCCCNCCOc1ccccc1-c1ccccc1 | 1 | 30* | 3 | 6 | 16 | -30 | . | 15 | 12
CCn1c2ccc(OC)cc2c2nc3ccccc3nc21 | 56 | 2 | -5 | 5 | 6 | -29 | i | . | .
S=c1nc[nH]c2c1[nH]c1ccccc12 | 83* | 39* | -21 | 14 | 2 | -19 | i | 4 | 2
Cc1ccc(-n2c(SCC(N)=O)nc3c(c2=O)C2(CCCC2)Cc2ccccc2-3)cc1 | 71* | -12 | 35* | 13 | -4 | 26 | i | . | . | NPY-Y2 confirm=32;NPY-Y1 potentiator=47*;NPY-Y1 ag 2=43*;CNGC inhibitor=29*;Y2 agonist ctr=42*
COc1cccc(OCC(=O)Nc2ccccc2-c2ccccc2)c1 | 70* | 24* | -11 | 13 | . | -23 | + | 15 | 12
CCCCc1nnc(SCCSc2nnc(CCCC)n2N)n1N | 81* | 8 | -3 | 10 | 3 | 0 | i | . | .
CCCC(=O)N1CCCC(c2nc(-c3cccs3)no2)C1 (stereo not drawn) | 76* | -1 | 6 | 12 | 1 | 2 | i | . | .
O=C(c1cccc(C(F)(F)F)c1)C1CCCN(Cc2cccn2-c2ccccn2)C1 (stereo not drawn) | -57 | 59* | -39 | 5 | . | -60 | . | 34* | 38*
CCc1ccc(-c2csc(NC(=O)C3CCCO3)c2C(=O)OC(C)C)cc1 (stereo not drawn) | 57 | -2 | 5 | 6 | 0 | -37 | . | . | .
CCOc1ccc(C2/C(=C(\O)c3ccc(OC)c(OC)c3)C(=O)C(=O)N2c2cc(C)on2)cc1OC (stereo not drawn) | 31 | 3 | -3 | 15 | 2 | -13 | . | . | .
CCc1ccc(OCC(O)CN2CCC(CN3C(=O)c4cccc5cccc(c45)C3=O)CC2)cc1 (stereo not drawn) | -55 | 11 | 11 | 15 | 5 | 4 | . | . | .
CCNC(=S)N(Cc1ccc(OC)cc1)Cc1cc2cc3c(cc2[nH]c1=O)OCO3 | -1 | . | . | 12 | . | . | . | . | .
Cc1ccc(SCCC(=O)OCn2nnc3ccccc3c2=O)cc1 | 10 | 23* | -14 | 6 | . | -2 | . | 14 | 15
CCc1nc(Nc2ccc3c(c2)OCO3)c2oc3ccccc3c2n1 | 42 | 2 | 10 | . | 2 | -21 | . | . | .
COc1ccc2sc(N(CCN(C)C)C(=O)c3cc(Cl)sc3Cl)nc2c1 | -4 | 6 | -31 | 9 | . | -1 | . | . | .
CCCc1cc(C(=O)OC)c(NC(=O)c2cc(C)on2)s1 | 58 | 20* | 8 | 6 | 2 | -20 | + | 8 | 5
COC(=O)c1cc(-c2ccc(Br)cc2)on1 | 20 | 23* | -44 | . | 15 | -49 | . | 12 | 17*

Compound activity as filed in PubChem.
